Data published in ChEMBL document CHEMBL1140145, “Identification of non-nucleoside DNA synthesis inhibitors of vaccinia virus by high-throughput screening” (J Med Chem, 2008).
pEC50, pIC50: −log10 of the molar value. Active and inactive are the calls of the source. The calls are words filed in the database; no cut-off is given here.

Legend:
Vaccinia virus [1] = assay: Antiviral activity against Vaccinia virus WR in BSC1 cells assessed as protection from virus-induced lysis of cell monolayer after 20 hrs; type: functional, organism-based; conditions: Orthopoxvirus vaccinia, BSC-1, 20 h
Vaccinia virus [2] = assay: Inhibition of Vaccinia virus DNA synthesis in by rapid plate assay; type: functional, organism-based; conditions: Orthopoxvirus vaccinia
[3] = Cytotoxicity against african green monkey BSC1 cells after 20 hrs WST-1 based assay; type: cell-based, BSC-1; conditions: chlorocebus aethiops, read-out: TC50
In short: (§1)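 Uninfected BS-C-1 cells in phenol red-free medium, seeded 5000 (20 h), 1000 (3-day) or 200 (5-day) cells/well, exposed next day to compound in two-fold serial dilutions (top 200 µM; 1% DMSO final) at 37°C. WST-1 added 30 min, A450 read. Triplicates; percent cytotoxicity vs DMSO fitted four-parameter sigmoidal for TC50.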

Vaccinia virus [4] = assay: Antiviral activity against Vaccinia virus WR in BSC1 cells assessed as reduction in plaque formation after 20 hrs; type: functional, organism-based; conditions: Orthopoxvirus vaccinia, BSC-1, 20 h
[5] = Cytotoxicity against african green monkey BSC1 cells after 120 hrs WST-1 based assay; type: cell-based, BSC-1; conditions: chlorocebus aethiops, read-out: TC50; in short: as §1
[6] = Selectivity index, TC50 for african green monkey BSC1 cells after 20 hrs to EC50 for Vaccinia virus WR in BSC1 cells after 20 hrs by cell protection assay; type: toxicity, cell-based, BSC-1; conditions: read-out: Selectivity Index
Vaccinia virus [7] = assay: Antiviral activity against Vaccinia virus WR in BSC1 cells assessed as retention of antiviral potency by measuring exogenous double stranded DNA trapping; type: functional, organism-based; conditions: Orthopoxvirus vaccinia, BSC-1
[8] = Cytotoxicity against african green monkey BSC1 cells after 72 hrs WST-1 based assay; type: cell-based, BSC-1; conditions: chlorocebus aethiops, read-out: TC50; in short: as §1
[9] = Cytotoxicity against african green monkey BSC1 cells up to 200 uM after 20 to 120 hrs WST-1 based assay; type: cell-based; conditions: chlorocebus aethiops, bsc-1; in short: as §1
Vaccinia virus [10] = assay: Antiviral activity against Vaccinia virus WR in BSC1 cells assessed as protection from virus-induced lysis of cell monolayer up to 200 uM after 20 hrs; type: functional, organism-based; conditions: Orthopoxvirus vaccinia, BSC-1
Vaccinia virus [11] = assay: Antiviral activity against Vaccinia virus WR in BSC1 cells assessed as reduction in plaque formation up to 200 uM after 20 hrs; type: functional, organism-based; conditions: Orthopoxvirus vaccinia, BSC-1
[12] = Selectivity index, TC50 for african green monkey BSC1 cells after 72 hrs to EC50 for Vaccinia virus WR in BSC1 cells after 72 hrs by cell protection assay; type: toxicity, cell-based, BSC-1; conditions: read-out: Selectivity Index

Compound	pEC50 (Vaccinia virus [1])	pIC50 (Vaccinia virus [2])	CC50 at 20 h [3]	pEC50 (Vaccinia virus [4])	CC50 at 120 h [5]	selectivity ratio at 20 h [6]	Activity (Vaccinia virus [7])	CC50 at 72 h [8]	Activity [9]	Activity (Vaccinia virus [10])	Activity (Vaccinia virus [11])	selectivity ratio at 72 h [12]
COc1ccc(-c2cc3ccccn3c2C(=O)c2cccnc2)c(OC)c1	4.06	4.60	> 200 µM	4.00	60 µM	> 2.3	inactive	152 µM				
O=C(Nc1ccccc1C(=O)O)OCC1c2ccccc2-c2ccccc21		4.59	> 200 µM	4.12	20 µM	> 1.9	Active	40 µM				
Cc1ccc2c(Sc3ccc(Cl)cc3)c(C(=O)O)[nH]c2c1		4.37	> 200 µM	4.12	120 µM	> 1.5	Active	174 µM				
N/N=C1\CCCc2c1[nH]c1ccc(C(=O)NN)cc21	3.71		> 200 µM	4.00			inactive	35 µM				
Cc1cc(/N=C/c2cc(Cl)cc(Cl)c2O)no1	4.02	4.52	> 200 µM	4.12	20 µM	> 2.1	Active	50 µM				
CCOC(=O)CCc1c(CC(=O)OCC)c[nH]c1/C=N/O.Cl		5.42							Toxic	inactive	inactive	
O=C1/C(=C/C2CCCO2)CC/C1=C\C1CCCO1 (centres undefined)	4.00	3.62	> 100 µM	4.30	50 µM	> 1	Active	> 100 µM				
O=C(NCCCN1CCCC1)c1cc2c(Cl)nc3ccccc3c2s1		5.00							Toxic	inactive	inactive	
Nc1ccn(C[C@@H](CO)OCP(=O)(O)O)c(=O)n1 [CIDOFOVIR]			> 500 µM	4.30	300 µM	> 3.8	Active	> 500 µM				
CCN(CC)CCCNc1nc2cc(OC)c(OC)cc2c2nc(-c3ccccc3)nn12		5.23							Toxic	inactive	inactive	
Cc1cc(OC(=O)c2ccco2)nc(SCc2c(Cl)cccc2Cl)n1	4.00	4.28	> 100 µM	4.12	> 100 µM	> 2	Active	> 100 µM				
CC(=O)n1c2ccccc2c2nc(C)sc21		3.95	> 200 µM	4.00	75 µM	> 1	Active	> 200 µM				
COC(=O)c1cccc2c1-c1ccccc1/C2=N\O	5.02	3.97	127 µM	5.00	20 µM	13.2	Active					3.2
O=C(O)Cn1c2ccc(Cl)cc2c2nc3ccccc3nc21	4.00		> 100 µM	4.30	30 µM		Active	13 µM				
CCC/N=c1\cc(-c2ccccc2)oc2ccc(C)cc12	4.24		> 200 µM	4.60	10 µM		inactive					
N=C1/C(=C/c2coc3ccccc3c2=O)C(=O)N=C2SC=NN12		4.12	> 200 µM		50 µM	> 1	Active	> 200 µM				
Cc1c(/N=C/c2cc(Br)cc(Br)c2O)cccc1C(=O)O	4.00	4.59	> 200 µM	4.12	20 µM	> 2	Active	38 µM				
CC1=CC(C)(C)N=C(Nc2nc(C)c3cc(C)cc(C)c3n2)N1		5.28							Toxic	inactive	inactive	
BrCc1ccc(-c2noc(-c3ccncc3)n2)cc1		5.89							Toxic	inactive	inactive	
O=C(O)c1ccc(CS(=O)(=O)c2ccccc2)o1		5.13							Toxic	inactive	inactive	
CCNc1nc(SCc2ccc(Cl)cc2)nc2sc3c(c12)CCN(C)C3	4.35	3.89	115 µM	4.82	5 µM	2.6	Active					
COc1ccc2c(c1)C=C/C(=C\c1sc3ccccc3[n+]1C)N2C.[Cl-]		5.40							Toxic	inactive	inactive	
N=C1S/C(=C/c2ccco2)C(=O)N1c1nccs1	4.10	4.49	> 100 µM	4.12	50 µM	> 1.2	Active	> 100 µM				
CCn1c2ccccc2c2ccc(/C=N/n3cnnc3)cc21	4.30	3.88	> 200 µM	4.30	3 µM	> 4	Active	36 µM				
Cc1ccc2oc(-c3ccccc3)c/c(=N\CCO)c2c1	4.24	4.60	> 200 µM	4.40	12 µM	> 3.5	inactive					
CN(C)CCc1cc2c(c3c1ccc1ccccc13)OCO2		5.27							Toxic	inactive	inactive	
CCN1CCN(c2ccc(Nc3ccnc4cc5ccccc5cc34)cc2)CC1		6.30							Toxic	inactive	inactive	
Cc1csc2c(N3CCN(C(=O)NC(C)(C)C)CC3)ncnc12	4.30	4.92	157 µM	4.82	40 µM	3.1	Active					
CC1CCCC(C)N1CCNc1nc2ccccc2c2nc(-c3ccccc3)nn12 (centres undefined)		5.14							Toxic	inactive	inactive	
